{"source": "paper PMC9302689", "about": "(British Journal of Clinical Pharmacology, 2022)", "key": {"[1]": {"tested_on": "healthy male subjects", "assay": "NeuroCart pupillometry", "format": "in vivo, human", "conditions": "12-hour post-dose period", "in_short": "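In healthy men given a single dose or placebo, both eyes were photographed simultaneously with the head in a support. This was done twice pre-dose and at 0.5–10 h post-dose. Change from baseline over 12 h was analysed by MMRM against pooled placebo, with baseline as covariate.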"}, "[2]": {"assay": "Preclinical pharmacokinetic studies", "format": "in vivo", "conditions": "dogs and rats, oral administration"}, "[3]": {"tested_on": "dogs", "assay": "Preclinical multiple dose toxicology study in dogs", "format": "in vivo"}, "[4]": {"tested_on": "healthy male subjects", "assay": "NeuroCart saccadic eye movement", "format": "in vivo, human", "conditions": "12-hour post-dose period", "in_short": "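Fasted healthy men were tested twice pre-dose and at 0.5–10 h post-dose with the head fixed 58 cm from the screen. Subjects followed a dot jumping about 15 degrees to either side. Fifteen saccades were recorded at random 3–6 s intervals. Peak velocity (deg/s) was averaged over artefact-free saccades. Change from baseline over 12 h was analysed by MMRM against pooled placebo.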"}, "[5]": {"tested_on": "healthy male subjects", "assay": "VAS Bond and Lader", "format": "in vivo, human", "conditions": "12-hour post-dose period", "in_short": "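Subjects marked 16 horizontal 100 mm visual analogue scales twice pre-dose and at 0.5–10 h after a single dose or placebo. Three factors were derived: alertness from 9 scores, mood from 5 and calmness from 2. Change from baseline over 12 h was analysed by MMRM against pooled placebo, with baseline as covariate.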"}, "[6]": {"molecular_target": "sigma non‐opioid intracellular receptor 1 (Homo sapiens, UniProt Q99720)", "sequence (Q99720 whole entry, species assumed)": "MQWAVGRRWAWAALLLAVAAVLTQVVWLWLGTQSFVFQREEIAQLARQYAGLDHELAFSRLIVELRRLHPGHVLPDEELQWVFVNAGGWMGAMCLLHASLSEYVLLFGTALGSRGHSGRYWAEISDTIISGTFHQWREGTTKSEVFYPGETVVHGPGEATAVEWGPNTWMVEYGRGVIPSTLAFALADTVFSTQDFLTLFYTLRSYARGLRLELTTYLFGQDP", "assay": "In vitro binding affinity, sigma non-opioid intracellular receptor 1"}, "[7]": {"molecular_target": "NMDA receptor", "assay": "In vitro binding affinity, NMDA receptor", "conditions": "read-out: Ki, NMDA receptor; preclinical in vitro panel"}, "[8]": {"tested_on": "rats", "assay": "Preclinical multiple dose toxicology study in rats", "format": "in vivo"}}}
{"smiles": "CN1CCC23CCCCC2C1Cc1ccc(C(N)=O)cc13", "note": "(stereo not drawn) [ALKS 7119, (9α, 13α)‐17‐methylmorphinan‐3‐carboxamide]", "values": [{"measurement": "Right pupil/iris ratio, LSM CFB", "setting": "[1]; 125 mg single oral dose", "result": 0.05}, {"measurement": "Left pupil/iris ratio, LSM CFB", "setting": "[1]; 150 mg single oral dose", "result": 0.03}, {"measurement": "Right pupil/iris ratio, LSM CFB", "setting": "[1]; 150 mg single oral dose", "result": 0.05}, {"measurement": "Left pupil/iris ratio, LSM CFB", "setting": "[1]; 175 mg single oral dose", "result": 0.05}, {"measurement": "Right pupil/iris ratio, LSM CFB", "setting": "[1]; 175 mg single oral dose", "result": 0.06}, {"measurement": "Left pupil/iris ratio, LSM CFB", "setting": "[1]; 200 mg single oral dose", "result": 0.08}, {"measurement": "Right pupil/iris ratio, LSM CFB", "setting": "[1]; 200 mg single oral dose", "result": 0.06}, {"measurement": "median time to maximum plasma concentration (tmax)", "setting": "[2]", "result": 30, "unit": "min"}, {"measurement": "human equivalent dose (HED) of NOAEL", "setting": "[3]; dog NOAEL", "result": 97.2, "unit": "mg"}, {"measurement": "NOAEL", "setting": "[3]; dogs, multiple dose toxicology", "result": 3, "unit": "mg/kg"}, {"measurement": "Saccadic peak velocity, LSM CFB", "setting": "[4]; 3 mg single oral dose", "result": "−16.15", "unit": "deg/s"}, {"measurement": "Saccadic peak velocity, LSM CFB", "setting": "[4]; 10 mg single oral dose", "result": 1.46, "unit": "deg/s"}, {"measurement": "Saccadic peak velocity, LSM CFB", "setting": "[4]; 25 mg single oral dose", "result": 6.12, "unit": "deg/s"}, {"measurement": "Saccadic peak velocity, LSM CFB", "setting": "[4]; 50 mg single oral dose", "result": 2.91, "unit": "deg/s"}, {"measurement": "Saccadic peak velocity, LSM CFB", "setting": "[4]; 75 mg single oral dose", "result": "−5.63", "unit": "deg/s"}, {"measurement": "Saccadic peak velocity, LSM CFB", "setting": "[4]; 100 mg single oral dose", "result": 13.25, "unit": "deg/s"}, {"measurement": "Saccadic peak velocity, LSM CFB", "setting": "[4]; 125 mg single oral dose", "result": 5.98, "unit": "deg/s"}, {"measurement": "Saccadic peak velocity, LSM CFB", "setting": "[4]; 150 mg single oral dose", "result": 18.15, "unit": "deg/s"}, {"measurement": "Saccadic peak velocity, LSM CFB", "setting": "[4]; 175 mg single oral dose", "result": 5.26, "unit": "deg/s"}, {"measurement": "Saccadic peak velocity, LSM CFB", "setting": "[4]; 200 mg single oral dose", "result": "−0.64", "unit": "deg/s"}, {"measurement": "VAS Bond and Lader “calmness”, LSM CFB", "setting": "[5]; 3 mg single oral dose", "result": 6.65, "unit": "mm"}, {"measurement": "VAS Bond and Lader “mood”, LSM CFB", "setting": "[5]; 3 mg single oral dose", "result": 6.17, "unit": "mm"}, {"measurement": "VAS Bond and Lader “subjective alertness”, LSM CFB", "setting": "[5]; 3 mg single oral dose", "result": 1.64, "unit": "mm"}, {"measurement": "VAS Bond and Lader “calmness”, LSM CFB", "setting": "[5]; 10 mg single oral dose", "result": "−0.31", "unit": "mm"}, {"measurement": "VAS Bond and Lader “mood”, LSM CFB", "setting": "[5]; 10 mg single oral dose", "result": "−0.04", "unit": "mm"}, {"measurement": "VAS Bond and Lader “subjective alertness”, LSM CFB", "setting": "[5]; 10 mg single oral dose", "result": 0.03, "unit": "mm"}, {"measurement": "VAS Bond and Lader “calmness”, LSM CFB", "setting": "[5]; 25 mg single oral dose", "result": "−0.57", "unit": "mm"}, {"measurement": "VAS Bond and Lader “mood”, LSM CFB", "setting": "[5]; 25 mg single oral dose", "result": "−0.14", "unit": "mm"}, {"measurement": "VAS Bond and Lader “subjective alertness”, LSM CFB", "setting": "[5]; 25 mg single oral dose", "result": 0.26, "unit": "mm"}, {"measurement": "VAS Bond and Lader “calmness”, LSM CFB", "setting": "[5]; 50 mg single oral dose", "result": 3.6, "unit": "mm"}, {"measurement": "VAS Bond and Lader “mood”, LSM CFB", "setting": "[5]; 50 mg single oral dose", "result": 4.47, "unit": "mm"}, {"measurement": "VAS Bond and Lader “subjective alertness”, LSM CFB", "setting": "[5]; 50 mg single oral dose", "result": 0.96, "unit": "mm"}, {"measurement": "VAS Bond and Lader “calmness”, LSM CFB", "setting": "[5]; 75 mg single oral dose", "result": 0.26, "unit": "mm"}, {"measurement": "VAS Bond and Lader “mood”, LSM CFB", "setting": "[5]; 75 mg single oral dose", "result": "−0.82", "unit": "mm"}, {"measurement": "VAS Bond and Lader “subjective alertness”, LSM CFB", "setting": "[5]; 75 mg single oral dose", "result": "−1.02", "unit": "mm"}, {"measurement": "VAS Bond and Lader “calmness”, LSM CFB", "setting": "[5]; 100 mg single oral dose", "result": 0.58, "unit": "mm"}, {"measurement": "VAS Bond and Lader “mood”, LSM CFB", "setting": "[5]; 100 mg single oral dose", "result": 0.56, "unit": "mm"}, {"measurement": "VAS Bond and Lader “subjective alertness”, LSM CFB", "setting": "[5]; 100 mg single oral dose", "result": 0.57, "unit": "mm"}, {"measurement": "VAS Bond and Lader “calmness”, LSM CFB", "setting": "[5]; 125 mg single oral dose", "result": 0.46, "unit": "mm"}, {"measurement": "VAS Bond and Lader “mood”, LSM CFB", "setting": "[5]; 125 mg single oral dose", "result": 1.63, "unit": "mm"}, {"measurement": "VAS Bond and Lader “subjective alertness”, LSM CFB", "setting": "[5]; 125 mg single oral dose", "result": "−0.56", "unit": "mm"}, {"measurement": "VAS Bond and Lader “calmness”, LSM CFB", "setting": "[5]; 150 mg single oral dose", "result": 2.59, "unit": "mm"}, {"measurement": "VAS Bond and Lader “mood”, LSM CFB", "setting": "[5]; 150 mg single oral dose", "result": 3.35, "unit": "mm"}, {"measurement": "VAS Bond and Lader “subjective alertness”, LSM CFB", "setting": "[5]; 150 mg single oral dose", "result": 1.94, "unit": "mm"}, {"measurement": "VAS Bond and Lader “calmness”, LSM CFB", "setting": "[5]; 175 mg single oral dose", "result": 0.08, "unit": "mm"}, {"measurement": "VAS Bond and Lader “mood”, LSM CFB", "setting": "[5]; 175 mg single oral dose", "result": 0.11, "unit": "mm"}, {"measurement": "VAS Bond and Lader “subjective alertness”, LSM CFB", "setting": "[5]; 175 mg single oral dose", "result": "−1.17", "unit": "mm"}, {"measurement": "VAS Bond and Lader “calmness”, LSM CFB", "setting": "[5]; 200 mg single oral dose", "result": 0.68, "unit": "mm"}, {"measurement": "VAS Bond and Lader “mood”, LSM CFB", "setting": "[5]; 200 mg single oral dose", "result": 0.51, "unit": "mm"}, {"measurement": "VAS Bond and Lader “subjective alertness”, LSM CFB", "setting": "[5]; 200 mg single oral dose", "result": 0.09, "unit": "mm"}, {"measurement": "Affinity for sigma non-opioid intracellular receptor 1 lower than for SERT", "setting": "[6]", "result": 900, "unit": "fold"}, {"measurement": "Ki", "setting": "[7]", "result": 7.44, "unit": "µM"}, {"measurement": "human equivalent dose (HED) of NOAEL", "setting": "[8]; rat NOAEL, body surface area extrapolation per FDA guidelines", "result": 96, "unit": "mg"}, {"measurement": "NOAEL", "setting": "[8]; rats, multiple dose toxicology", "result": 10, "unit": "mg/kg"}]}
